Measured values reported in ChEMBL document CHEMBL3124806, “Imidazopyridine-fused [1,3]-diazepinones: synthesis and antiproliferative activity” (Eur J Med Chem, 2014).
The source made the active and inactive calls. The rule behind the calls is not given here.

Tests used:
[1] = target: Glycogen synthase kinase-3 beta (Homo sapiens) (UniProt P49841); assay: Inhibition of human GSK3 beta at 10 uM
Method in brief: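 Kinase selectivity panel of 19 protein tyrosine kinases and 30 serine/threonine kinases, run by a contract lab (CEREP). Each compound was tested at a single dose of 10 μM in duplicate.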

MDA-MB-435 [2] = assay: Induction of apoptosis in human MDA-MB-435 cells assessed as nuclei fragmentation at 5 uM after 20 hrs by Hoechst 33342 staining-based phase-contrast microscopy; type: functional, cell-based
MDA-MB-435 [3] = assay: Induction of apoptosis in human MDA-MB-435 cells assessed as dispersed and rounded cells at 5 uM after 20 hrs by Hoechst 33342 staining-based phase-contrast microscopy; type: functional, cell-based
Method in brief: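 MDA-MB-435 human melanoma cells were grown in Ham's F12/DMEM (1:1) with 10% FCS and antibiotics at 37 °C under 5% CO₂. Cells were exposed to 5 μM compound or left untreated. They were imaged by phase-contrast microscopy 20 h after treatment.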

MDA-MB-435 [4] = assay: Cytotoxicity against human MDA-MB-435 cells at 5 uM after 8 hrs by MTT assay; type: functional
Method in brief: (§1)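 MDA-MB-435 cells in DMEM/Ham's F12 (1:1) with 10% FCS, 37 °C, 5% CO2. Time course at a fixed 5 µM, incubated 8, 16, 24 or 48 h. Viability then read by MTT reduction (0.5 mg/mL, 4 h), formazan dissolved in EtOH/DMSO, absorbance at 540 nm, as percent living cells.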

MDA-MB-435 [5] = assay: Cytotoxicity against human MDA-MB-435 cells at 5 uM by MTT assay; type: functional, cell-based; settings: TDE = time-dependent effect; method in brief: as §1
T47D = assay: Cytotoxicity against human T47D cells after 48 hrs by SRB assay; type: functional
Method in brief: (§2)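 NCI-60 five-dose mode on the full human tumour line panel. Concentrations ran from 100 to 0.01 µM with 48 h continuous exposure. Growth was estimated by SRB protein staining against untreated controls, and IC50 values were derived from the dose–response.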

PC-3 = assay: Cytotoxicity against human PC3 cells after 48 hrs by SRB assay; type: functional; settings: PC-3, 48 h
Method in brief: (§3)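 NCI-60 five-dose screen: cells exposed continuously for 48 h across 100 to 0.01 µM. Growth or viability estimated by sulforhodamine B protein staining, read spectrophotometrically against untreated controls; IC50 taken from the dose-response.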

SN12C = assay: Cytotoxicity against human SN12C cells after 48 hrs by SRB assay; type: functional; method in brief: as §2
[6] = Cytotoxicity against human UACC257 cells after 48 hrs by SRB assay; type: functional; settings: UACC-257, 48 h; method in brief: as §2
SK-MEL-28 = assay: Cytotoxicity against human SK-MEL-28 cells after 48 hrs by SRB assay; type: functional; settings: SK-MEL-28, 48 h; method in brief: as §3
SNB-75 = assay: Cytotoxicity against human SNB75 cells after 48 hrs by SRB assay; type: functional; settings: SNB-75, 48 h; method in brief: as §2
SF-539 = assay: Cytotoxicity against human SF539 cells after 48 hrs by SRB assay; type: functional; settings: SF-539, 48 h; method in brief: as §3
KM12 = assay: Cytotoxicity against human KM12 cells after 48 hrs by SRB assay; type: functional; settings: KM12, 48 h
Method in brief: (§4)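 NCI-60 five-dose testing, 100 to 0.01 µM, under a 48 h continuous-exposure protocol. Growth estimated by SRB protein assay, read spectrophotometrically against untreated controls; IC50 derived from the dose-response.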

HT-29 = assay: Cytotoxicity against human HT-29 cells after 48 hrs by SRB assay; type: functional; settings: HT-29, 48 h; method in brief: as §4
HCT-15 = assay: Cytotoxicity against human HCT15 cells after 48 hrs by SRB assay; type: functional; settings: HCT-15, 48 h; method in brief: as §4
A549 = assay: Cytotoxicity against human A549 cells after 48 hrs by SRB assay; type: functional; settings: A549, 48 h; method in brief: as §4
RPMI-8226 = assay: Cytotoxicity against human RPMI8226 cells after 48 hrs by SRB assay; type: functional; settings: RPMI-8226, 48 h; method in brief: as §3
MOLT-4 = assay: Cytotoxicity against human MOLT4 cells after 48 hrs by SRB assay; type: functional; settings: MOLT-4, 48 h; method in brief: as §3
K562 = assay: Cytotoxicity against human K562 cells after 48 hrs by SRB assay; type: functional; settings: K562, 48 h; method in brief: as §4
CCRF-CEM = assay: Cytotoxicity against human CCRF-CEM cells after 48 hrs by SRB assay; type: functional; method in brief: as §4
MDA-MB-435 [7] = assay: Induction of apoptosis in human MDA-MB-435 cells assessed as stretched stress action fibres at 5 uM after 20 hrs by Hoechst 33342 staining-based […] microscopy; type: functional, cell-based
Method in brief: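 MDA-MB-435 cells were grown for 24 h, then treated with or without 5 μM compound for 20 h. Cells were fixed for 20 min and permeabilised with 0.2% Triton X-100 for 4 min at room temperature. Actin was stained with a mouse anti-actin antibody and an Alexa Fluor 568 anti-mouse antibody, each for 1 h at RT. Nuclei were counterstained with Hoechst 33342, and cells were imaged by confocal microscopy.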

[8] = Cytotoxicity against human CAL-1 cells assessed as reduction in cell growth at 1 to 10 uM after 48 hrs by MTT assay relative to untreated control; type: functional; set-up: scale not given: the % may be the effect or the level left
Method in brief: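 CAL1 melanoma cells grown in DMEM with 2 mM L-glutamine and 10% FCS at 37 °C, 5% CO2. Seeded at 10^4 cells/well, grown 24 h, then treated 48 h across 100–0.01 μM (compounds dissolved in medium). Read-out: 0.5 mg mL⁻¹ MTT for 4 h, crystals dissolved in EtOH/DMSO 1:1, absorbance at 540 nm.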

MDA-MB-435 [9] = assay: Cytotoxicity against human MDA-MB-435 cells assessed as reduction in cell growth at 1 to 10 uM after 48 hrs by MTT assay relative to untreated control; type: functional; set-up: scale not given: the % may be the effect or the level left
Method in brief: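 Melanoma lines grown at 37 °C in humidified 5% CO2: MDA-MB-435 in DMEM/Ham's F12 1:1 with 10% FCS and antibiotics, SK-MEL-2 in RPMI-1640 with 10% FCS. Cells plated 24 h, then exposed 48 h to 100–0.01 µM (dilutions from fresh 100 µM stock in medium). MTT 0.5 mg/mL added for 4 h, crystals dissolved in EtOH/DMSO 1:1, absorbance read at 540 nm. Mean ± SD of three independent experiments.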

[10] = read-out: LC50 (the source's name)

Glycogen synthase kinase-3 beta (Homo sapiens), sequence (P49841 whole entry, looked up): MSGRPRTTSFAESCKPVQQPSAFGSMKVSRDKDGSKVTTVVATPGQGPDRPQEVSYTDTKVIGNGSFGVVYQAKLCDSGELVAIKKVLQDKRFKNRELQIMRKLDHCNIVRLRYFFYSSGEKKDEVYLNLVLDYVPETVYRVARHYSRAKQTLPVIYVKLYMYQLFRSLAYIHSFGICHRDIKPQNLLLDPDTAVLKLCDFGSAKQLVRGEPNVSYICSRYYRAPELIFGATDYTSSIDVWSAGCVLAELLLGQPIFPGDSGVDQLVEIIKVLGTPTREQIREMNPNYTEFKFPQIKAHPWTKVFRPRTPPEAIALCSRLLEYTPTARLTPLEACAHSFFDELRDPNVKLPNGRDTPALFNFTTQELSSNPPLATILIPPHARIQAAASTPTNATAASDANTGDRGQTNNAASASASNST

## C[C@@H]1NC(c2ccc(Br)cc2)=Nc2nc3ccccn3c2C1=O
[1]
  inhibition: inactive
MDA-MB-435 [2]
  Activity: Active
MDA-MB-435 [3]
  Activity: Active
MDA-MB-435 [4]
  Activity: 35%
MDA-MB-435 [5]
  Activity: tde
T47D
  GI50: 46.2 µM
  TGI: > 100 µM
T47D; [10]
  CC50: > 100 µM
PC-3
  GI50: 5.7 µM
  TGI: > 100 µM
PC-3; [10]
  CC50: > 100 µM
SN12C
  GI50: 17.6 µM
  TGI: > 100 µM
SN12C; [10]
  CC50: > 100 µM
[6]
  GI50: 35.2 µM
  TGI: > 100 µM
[6]; [10]
  CC50: > 100 µM
SK-MEL-28
  GI50: 9.51 µM
  TGI: > 100 µM
SK-MEL-28; [10]
  CC50: > 100 µM
SNB-75
  GI50: 0.7 µM
  TGI: 7.06 µM
SNB-75; [10]
  CC50: > 100 µM
SF-539
  GI50: 7.98 µM
  TGI: 85.3 µM
SF-539; [10]
  CC50: > 100 µM
KM12
  GI50: 3.39 µM
  TGI: > 100 µM
KM12; [10]
  CC50: > 100 µM
HT-29
  GI50: 3.73 µM
  TGI: > 100 µM
HT-29; [10]
  CC50: > 100 µM
HCT-15
  GI50: 3.64 µM
  TGI: > 100 µM
HCT-15; [10]
  CC50: > 100 µM
A549
  GI50: 6.7 µM
  TGI: > 100 µM
A549; [10]
  CC50: > 100 µM
RPMI-8226
  GI50: 7.31 µM
  TGI: > 100 µM
RPMI-8226; [10]
  CC50: > 100 µM
MOLT-4
  GI50: 12.8 µM
  TGI: > 100 µM
MOLT-4; [10]
  CC50: > 100 µM
K562
  GI50: 4.13 µM
  TGI: > 100 µM
K562; [10]
  CC50: > 100 µM
CCRF-CEM
  GI50: 6.56 µM
  TGI: > 100 µM
CCRF-CEM; [10]
  CC50: > 100 µM

## C[C@@H]1NC(c2ccccc2)=Nc2nc3ccccn3c2C1=O
MDA-MB-435 [7]
  Activity: inactive
[8]
  Activity: 20%
MDA-MB-435 [9]
  Activity: 20%
